The values below come from ChEMBL document CHEMBL1138845, “Design of non-nucleoside inhibitors of HIV-1 reverse transcriptase with improved drug resistance properties. 2” (J Med Chem, 2004).

The subject of one experiment is HeLa. The experiment is described as follows: Inhibitory concentration against human immunodeficiency virus type 1 (with V106A/Y181C resistant mutation) was determined in HeLa-CD4 MAGI assay. In kind it is functional, cell-based. An outline of the steps: (§1)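 Tested against a panel of recombinant, isogenic HIV-1 viruses, wild type and NNRTI-resistant strains carrying engineered single or double RT mutations. The readout was IC50.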
In turn, `CCCc1c(O)nc2ccc(OC(F)(F)F)cc2c1OC1CCCC1` gave an IC50 of more than 2000 nM.

For the compound `CCCc1c(O)nc2ccccc2c1OC1CCCC1`, the half-maximal inhibitory concentration (IC50) is more than 2000 nM.

Compound `CC(C)Nc1cccnc1N1CCN(C(=O)c2cc3cc(NS(C)(=O)=O)ccc3[nH]2)CC1` [DELAVIRDINE] registered an IC50 of 10000 nM.

On to `CC(C)c1c(OC#CC2CC2)c2cc(F)ccc2[nH]c1=O`, for which inhibition was half-maximal at 220 nM (IC50).

For another experiment, the system named is Human immunodeficiency virus 1. The experiment is described as follows: Inhibitory concentration against wild type human immunodeficiency virus type 1 was determined by recombinant virus assay. Format: functional, organism-based. In outline: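 Isogenic recombinant HIV-1 carrying wild-type RT, tested in parallel with a panel of NNRTI-resistant RT mutants built on the same background; activity reported as IC50.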
With `CCCc1c(O)nc2ccc(OC(F)(F)F)cc2c1OC1CCCC1`, the IC50 amounted to 270 nM.

Take `CCCc1c(O)nc2ccccc2c1OC1CCCC1`: the IC50 turned out to be 350 nM.

As to `CC(C)Nc1cccnc1N1CCN(C(=O)c2cc3cc(NS(C)(=O)=O)ccc3[nH]2)CC1` [DELAVIRDINE], the IC50 is 159 nM.

For `CC(C)c1c(OC#CC2CC2)c2cc(F)ccc2[nH]c1=O`, the IC50 came to 10 nM.

The test system of another experiment is HeLa. The experiment is described as follows: Inhibitory concentration against human immunodeficiency virus type 1 (with V108I/Y181C resistant mutation) was determined in HeLa-CD4 MAGI assay. Format: functional, cell-based. An outline of the steps: as §1
Compound `CCCc1c(O)nc2ccc(OC(F)(F)F)cc2c1OC1CCCC1` registered an IC50 of more than 2000 nM.

The compound `CCCc1c(O)nc2ccccc2c1OC1CCCC1` came in with an IC50 of more than 2000 nM.

For the compound `CC(C)Nc1cccnc1N1CCN(C(=O)c2cc3cc(NS(C)(=O)=O)ccc3[nH]2)CC1` [DELAVIRDINE], the IC50 was determined as 10000 nM.

Compound `CC(C)c1c(OC#CC2CC2)c2cc(F)ccc2[nH]c1=O` yielded an IC50 of 11 nM.

The next experiment deals with HeLa. The experiment is described as follows: Inhibitory concentration against human immunodeficiency virus type 1 (with K103N/Y181C resistant mutation) was determined in HeLa-CD4 MAGI assay. Format: functional, cell-based. In outline: as §1
`CCCc1c(O)nc2ccc(OC(F)(F)F)cc2c1OC1CCCC1` registered an IC50 of more than 2000 nM.

`CCCc1c(O)nc2ccccc2c1OC1CCCC1` displayed an IC50 of more than 2000 nM.

Take `CC(C)Nc1cccnc1N1CCN(C(=O)c2cc3cc(NS(C)(=O)=O)ccc3[nH]2)CC1` [DELAVIRDINE]: the IC50 is 1250 nM.

In the case of `CC(C)c1c(OC#CC2CC2)c2cc(F)ccc2[nH]c1=O`, half-maximal inhibition (IC50) was put at 620 nM.

The subject of another experiment is MT4. The experiment is described as follows: Inhibitory concentration against wild type human immunodeficiency virus type 1 was determined by MT-4 assay. Format: functional, cell-based.
In the case of `CCCc1c(O)nc2ccc(OC(F)(F)F)cc2c1OC1CCCC1`, the IC50 is 380 nM.

`CCCc1c(O)nc2ccccc2c1OC1CCCC1` gave an IC50 of 380 nM.

In another experiment the test system is HeLa. The experiment is described as follows: Inhibitory concentration against human immunodeficiency virus type 1 (with Y181C resistant mutation) was determined in HeLa-CD4 MAGI assay. In kind it is functional, cell-based. An outline of the steps: as §1
For `CCCc1c(O)nc2ccc(OC(F)(F)F)cc2c1OC1CCCC1`, the IC50 was 990 nM.

As for `CCCc1c(O)nc2ccccc2c1OC1CCCC1`, half-maximal inhibition (IC50) was put at 630 nM.

On to `CC(C)c1c(OC#CC2CC2)c2cc(F)ccc2[nH]c1=O`, for which the IC50 worked out at 15 nM.

Another experiment has as its system HeLa. The experiment is described as follows: Inhibitory concentration against human immunodeficiency virus type 1 (with G190A resistant mutation) was determined in HeLa-CD4 MAGI assay. Format: functional, cell-based. In outline:
as §1
Consider `CCCc1c(O)nc2ccc(OC(F)(F)F)cc2c1OC1CCCC1`, for which the half-inhibitory concentration (IC50) came to 47 nM.

`CCCc1c(O)nc2ccccc2c1OC1CCCC1` displayed an IC50 of 270 nM.

`CC(C)Nc1cccnc1N1CCN(C(=O)c2cc3cc(NS(C)(=O)=O)ccc3[nH]2)CC1` [DELAVIRDINE] returned an IC50 of 35 nM.

`CC(C)c1c(OC#CC2CC2)c2cc(F)ccc2[nH]c1=O` had an IC50 of 5 nM.

The next experiment has as its system MT4. The experiment is described as follows: Ratio of cytotoxic concentration to that of inhibitory concentration as selectivity index was determined by MT-4 assay. In kind it is functional, Homo sapiens. In outline:
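Index is the IC50 in uninfected MT4 cells divided by the antiviral IC50 in MT4 cells infected with wild-type HIV-1 or the nevirapine-resistant strain carrying RT mutation Y181C.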
In the case of `CCCc1c(O)nc2ccc(OC(F)(F)F)cc2c1OC1CCCC1`, the Ratio is reported as more than 40000.

On to `CCCc1c(O)nc2ccccc2c1OC1CCCC1`, for which the Ratio is more than 40000.

With `CC(C)c1c(OC#CC2CC2)c2cc(F)ccc2[nH]c1=O`, the Ratio is 16000.

The next experiment concerns HeLa. The experiment is described as follows: Inhibitory concentration against human immunodeficiency virus type 1 (with K103N/V108I resistant mutation) was determined in HeLa-CD4 MAGI assay. In kind it is functional, cell-based. In outline:
as §1
Regarding `CCCc1c(O)nc2ccc(OC(F)(F)F)cc2c1OC1CCCC1`, the IC50 was more than 2000 nM.

`CCCc1c(O)nc2ccccc2c1OC1CCCC1` yielded an IC50 of more than 2000 nM.

`CC(C)Nc1cccnc1N1CCN(C(=O)c2cc3cc(NS(C)(=O)=O)ccc3[nH]2)CC1` [DELAVIRDINE] gave an IC50 of 3400 nM.

For the compound `CC(C)c1c(OC#CC2CC2)c2cc(F)ccc2[nH]c1=O`, the IC50 was found to be 720 nM.

The test system of another experiment is MT4. The experiment is described as follows: Inhibitory concentration against nevirapine resistant strain (with Y181C mutation in HIV-1 RT gene) of human immunodeficiency virus type 1 was determined by MT-4 assay. Format: functional, cell-based.
Regarding `CCCc1c(O)nc2ccc(OC(F)(F)F)cc2c1OC1CCCC1`, the IC50 was 2500 nM.

As for `CCCc1c(O)nc2ccccc2c1OC1CCCC1`, the half-inhibitory concentration (IC50) was determined as 3900 nM.

`CC(C)c1c(OC#CC2CC2)c2cc(F)ccc2[nH]c1=O` returned a 50% inhibitory concentration (IC50) of 25 nM.

The test system of a further experiment is HeLa. The experiment is described as follows: Inhibitory concentration against human immunodeficiency virus type 1 (with V108I resistant mutation) was determined in HeLa-CD4 MAGI assay. Format: functional, cell-based. In outline: as §1
For `CCCc1c(O)nc2ccc(OC(F)(F)F)cc2c1OC1CCCC1`, the IC50 came to 300 nM.

Regarding `CCCc1c(O)nc2ccccc2c1OC1CCCC1`, the IC50 amounted to 1220 nM.

For the compound `CC(C)Nc1cccnc1N1CCN(C(=O)c2cc3cc(NS(C)(=O)=O)ccc3[nH]2)CC1` [DELAVIRDINE], the IC50 came to 97 nM.

In turn, `CC(C)c1c(OC#CC2CC2)c2cc(F)ccc2[nH]c1=O` had an IC50 of 26 nM.

The subject of the next experiment is HeLa. The experiment is described as follows: Inhibitory concentration against human immunodeficiency virus type 1 (with V106A resistant mutation) was determined in HeLa-CD4 MAGI assay. In kind it is functional, cell-based. In outline: as §1
As for `CCCc1c(O)nc2ccc(OC(F)(F)F)cc2c1OC1CCCC1`, the IC50 was more than 2000 nM.

Turning to `CCCc1c(O)nc2ccccc2c1OC1CCCC1`, the IC50 is more than 2000 nM.

Compound `CC(C)Nc1cccnc1N1CCN(C(=O)c2cc3cc(NS(C)(=O)=O)ccc3[nH]2)CC1` [DELAVIRDINE] gave an IC50 of 870 nM.

`CC(C)c1c(OC#CC2CC2)c2cc(F)ccc2[nH]c1=O` gave an IC50 of 150 nM.

A further experiment relates to HeLa. The experiment is described as follows: Inhibitory concentration against human immunodeficiency virus type 1 (with K103N resistant mutation) was determined in HeLa-CD4 MAGI assay. In kind it is functional, cell-based. An outline of the steps:
as §1
Compound `CCCc1c(O)nc2ccc(OC(F)(F)F)cc2c1OC1CCCC1` yielded an IC50 of more than 2000 nM.

The compound `CCCc1c(O)nc2ccccc2c1OC1CCCC1` came in with an IC50 of more than 2000 nM.

As for `CC(C)Nc1cccnc1N1CCN(C(=O)c2cc3cc(NS(C)(=O)=O)ccc3[nH]2)CC1` [DELAVIRDINE], the IC50 came to 2650 nM.

Compound `CC(C)c1c(OC#CC2CC2)c2cc(F)ccc2[nH]c1=O` came in with an IC50 of 400 nM.

The next experiment relates to HeLa. The experiment is described as follows: Inhibitory concentration against human immunodeficiency virus type 1 (with Y188C resistant mutation) was determined in HeLa-CD4 MAGI assay. In kind it is functional, cell-based. An outline of the steps:
as §1
With `CCCc1c(O)nc2ccc(OC(F)(F)F)cc2c1OC1CCCC1`, the IC50 is 360 nM.

`CCCc1c(O)nc2ccccc2c1OC1CCCC1` gave an IC50 of 180 nM.

`CC(C)Nc1cccnc1N1CCN(C(=O)c2cc3cc(NS(C)(=O)=O)ccc3[nH]2)CC1` [DELAVIRDINE] yielded an IC50 of 124 nM.

For `CC(C)c1c(OC#CC2CC2)c2cc(F)ccc2[nH]c1=O`, the IC50 was determined as 23 nM.

A further experiment concerns HeLa. The experiment is described as follows: Inhibitory concentration against human immunodeficiency virus type 1 (with K103N/G190A resistant mutation) was determined in HeLa-CD4 MAGI assay. In kind it is functional, cell-based. An outline of the steps:
as §1
The compound `CCCc1c(O)nc2ccc(OC(F)(F)F)cc2c1OC1CCCC1` gave a 50% inhibitory concentration (IC50) of more than 2000 nM.

In turn, `CCCc1c(O)nc2ccccc2c1OC1CCCC1` displayed an IC50 of more than 2000 nM.

`CC(C)Nc1cccnc1N1CCN(C(=O)c2cc3cc(NS(C)(=O)=O)ccc3[nH]2)CC1` [DELAVIRDINE] yielded an IC50 of 8000 nM.

With `CC(C)c1c(OC#CC2CC2)c2cc(F)ccc2[nH]c1=O`, the IC50 came out at 100 nM.
